Reference: PMC5598371 (Toxicology Reports, 2015)

How the values were obtained:
[1] = Cytotoxic activity, MTT method; format: cell-based; conditions: human, oral keratinocytes (HOK), normal epithelial cells
In short: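 HOK grown in keratinocyte growth supplement medium, harvested with 0.25% trypsin-0.025% EDTA. Seeded at 2.5 × 10^3 cells/0.1 ml, grown 48 h, then medium replaced with fresh medium containing test compound dilutions (80 mM DMSO stocks; final DMSO usually below […]) or matched DMSO vehicle. After incubation, 0.2 mg/ml MTT for 3 h, DMSO lysis, A540. CC50 from dose–response curve.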

Ca9-22 = conditions: read-out: 50% cytotoxic concentration (CC50); Ca9-22, derived from gingiva (A); cited from earlier work
[2] = tested on: HGF/HPLF/HPC vs human OSCC cell lines; conditions: mean CC50 HGF/HPLF/HPC / mean CC50 OSCC lines; cited from earlier work
Pulp cell (HPC) = conditions: read-out: 50% cytotoxic concentration (CC50), normal; cited from earlier work
[3] = tested on: Gingival fibroblast (HGF); conditions: read-out: 50% cytotoxic concentration (CC50), normal (C); cited from earlier work
[4] = tested on: HOK vs human OSCC cell lines; assay: Tumor-specificity; format: cell-based; conditions: for Tumor-specificity index (TS) E/B: CC50 HOK / mean CC50 OSCC lines; for Potency-selectivity expression (PSE) E/B^2: TS x (1/B) x 100, HOK as normal cells
HSC-3 = conditions: read-out: 50% cytotoxic concentration (CC50); HSC-3, derived from tongue; cited from earlier work
[5] = tested on: HGEP vs human OSCC cell lines; assay: Tumor-specificity; format: cell-based; conditions: for Tumor-specificity index (TS) F/B: CC50 HGEP / mean CC50 OSCC lines; for Potency-selectivity expression (PSE) F/B^2: TS x (1/B) x 100, HGEP as normal cells
[6] = tested on: HGF/HPLF/HPC vs human OSCC cell lines; assay: Tumor-specificity; format: cell-based; conditions: TS x (1/B) x 100; HGF/HPLF/HPC as normal cells
[7] = Cytotoxic activity, MTT method; format: cell-based; conditions: human
HSC-4 = conditions: read-out: 50% cytotoxic concentration (CC50); HSC-4, derived from tongue; cited from earlier work
HGF vs Ca9-22 = conditions: CC50 HGF / CC50 Ca9-22; cited from earlier work
HSC-2 = conditions: read-out: 50% cytotoxic concentration (CC50); HSC-2, derived from tongue; cited from earlier work
[8] = tested on: Periodontal ligament fibroblast (HPLF); conditions: read-out: 50% cytotoxic concentration (CC50), normal; cited from earlier work
[9] = Effect of tetraethylammonium or cycloheximide on cytotoxicity; format: cell-based; conditions: Supplementary Fig. 3
HSC-2 cells [10] = assay: Metabolomic analysis; format: cell-based, human
In short: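 HSC-2 seeded 5 × 10^5 cells/10 ml, grown 48 h, re-fed for 30 min at 37 °C, then treated 3 h with 0, 1, 3 or 10 μM. Trypan-blue cell counts taken. Extraction: mannitol wash, then methanol with internal standards, chloroform/water partition and 5 kDa ultrafiltration. CE-TOFMS run in cation (1 M formic acid) and anion (50 mM ammonium acetate, pH 8.5) modes. One-point external calibration, normalised per cell. Quadruplicates, mean ± S.D., FDR-corrected p.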

HSC-2 cells [11] = assay: Western blot analysis of apoptosis and autophagy markers; format: cell-based, human
In short: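 HSC-2 cells treated with or without 10 μM for 4, 7.5 or 23 h. Laemmli whole-cell lysates (5 × 10^4 cells/lane) run on 12% SDS-PAGE and blotted to PVDF. Blocked 1 h in 5% BSA/TBS-Tween (pH 7.6). Primary anti-PARP, anti-caspase-3, anti-LC3 (1:1000) and anti-GAPDH (1:20,000) overnight at 4 °C, then HRP anti-rabbit 1 h at room temperature. Chemiluminescent detection; band densities expressed relative to GAPDH.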

HSC-2 cells [12] = assay: Time course of cytotoxicity induction; format: cell-based, human
In short: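 Pulse-chase in HSC-2 (DMEM, 10% heat-inactivated FBS, 37 °C, 5% CO2). Cells seeded at 2.5 × 10^3/0.1 ml and grown 48 h. Exposed to graded test compound concentrations for varied times, then switched to drug-free medium until 47 h after first addition. Viability by MTT (0.2 mg/ml, 3 h, A540). CC50 from dose–response curve. Triplicates (Exp. I), quadruplicates (Exp. II).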

HSC-2 cells [13] = assay: Fine cell structure under transmission electron microscope; format: cell-based, human; conditions: 3 h with 3 or 10 μM, compared with control cells
In short: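 HSC-2 cells were seeded at 5 × 10^5 cells/10 ml and […]. After a medium change, near-confluent cells were exposed 3 h to test compound (0, 3 or 10 μM) and washed in cold PBS. Fixation: 2% glutaraldehyde/0.1 M cacodylate pH 7.4, 1 h, 4 °C, then scraped, pelleted and post-fixed 90 min in 1% OsO4. Dehydrated, Araldite-embedded, thin sections stained with uranyl acetate and lead citrate; TEM at ×5000, 100 kV.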

[14] = 3 h, 1, 3 or 10 μM, not significant

O=c1[nH]cc(F)c(=O)[nH]1 [5-FU, 5-fluorouracil, reference compound]
CC50 [1]: 24.7 µM
CC50 (Ca9-22): 29 µM
Tumor-specificity index (TS) D/B [2]: >55.6
CC50 (Pulp cell (HPC)): > 1000 µM
CC50 [3]: > 1000 µM
Tumor-specificity index (TS) E/B [4]: 1.4
Potency-selectivity expression (PSE) E/B^2 [4]: 7.8
CC50 (HSC-3): 16 µM
Tumor-specificity index (TS) F/B [5]: 1.0
Potency-selectivity expression (PSE) F/B^2 [5]: 5.6
Potency-selectivity expression (PSE) D/B^2 [6]: >309
CC50 [7]: 18.8 µM
CC50 (HSC-4): 13 µM
Tumor-specificity index (TS) C/A (HGF vs Ca9-22): >34.5
CC50 (HSC-2): 13 µM
CC50 [8]: > 1000 µM

COc1ccc2occ(/C=C/c3ccc(O)cc3)c(=O)c2c1 [compound 11, (E)-3-(4-hydroxystyryl)-6-methoxy-4H-chromen-4-one]
CC50 [1]: 19 µM
effect of BH blocker (tetraethylammonium) on cytotoxicity [9]: not inhibited
effect of pretreatment with cycloheximide on cytotoxicity [9]: inhibited
CC50 (Ca9-22): 2.1 µM
Tumor-specificity index (TS) D/B [2]: 69.0
CC50 (Pulp cell (HPC)): 272 µM
intracellular concentration of 2-oxoglutarate (HSC-2 cells [10]; 3 h, 1, 3 and 10 μM, Fig. 6A): reduced, but not significantly
intracellular concentrations of 4-methyl-2-oxopentanoate, 2-hyroxyglutarate, creatine, 2-oxoisopentanoate (Q < 0.2), glycine and choline (p < 0.05) (HSC-2 cells [10]; 3 h, 1, 3 and 10 μM, Fig. 6A): significantly reduced
intracellular concentrations of diethanolamine and CDP-choline (HSC-2 cells [10]; 3 h, 1, 3 and 10 μM, Fig. 6B): increased, but not significantly
intracellular concentrations of proline, asparagine, DHAP, Ru5P, transcinnamate, γ-butyrobetaine (Q < 0.2) and glutamic acid (p < 0.05) (HSC-2 cells [10]; 3 h, 1, 3 and 10 μM, Fig. 6B): significantly increased
NADH/NAD+ ratio (HSC-2 cells [10]; [14]): minor increase
glycolytic metabolites (glucose-6-phosphate, fructose 6-phosphate, fructose 1,6-bisphospate, 3-phosphoglyceric acid) (HSC-2 cells [10]; [14]): minor increase
intracellular concentration of metabolites in TCA cycle (citrate, cis-aconiate, succinate, fumarate, malate) (HSC-2 cells [10]; [14]): minor reduction
lactate (HSC-2 cells [10]; [14]): minor reduction
polyamine pathway (putrescine, spermidine) (HSC-2 cells [10]; [14]): minor reduction
ratio of AMP/ATP (HSC-2 cells [10]; [14]): minor reduction
ratio of GMP/GTP (HSC-2 cells [10]; [14]): minor reduction
urea cycle (citrullin, arginine, ornithine) (HSC-2 cells [10]; [14]): no change or minor reduction
extracellular concentration of diethanolamine after treatment (HSC-2 cells [10]; culture medium, before treatment 12.1 ± 13.4 μM): 11.8 ± 5.3 µM
CC50 [3]: 67 µM
Tumor-specificity index (TS) E/B [4]: 9.5
Potency-selectivity expression (PSE) E/B^2 [4]: 475
LC3-II expression (autophagy marker) (HSC-2 cells [11]; 10 μM for 4, 7.5 and 23 h): decreased time-dependently to undetectable level
cleaved PARP1 and caspase-3 (apoptosis marker) (HSC-2 cells [11]; 10 μM, 23 h after treatment): appearance of cleaved PARP1 and caspase-3
full length PARP (HSC-2 cells [11]; 10 μM, 23 h after treatment): loss of full length PARP
type of cell death (HSC-2 cells [11]; 10 μM, HSC-2): induced apoptotic cell death after suppression of autophagy
CC50 (HSC-2 cells [12]; Homo sapiens, HSC-2, Exp. I, exposure time 21 h, drug-free medium until 47 h): < 1.56 µM
dead cells produced (HSC-2 cells [12]; higher concentrations, Fig. 2): more than 90%
treatment time at which cytotoxicity was triggered (HSC-2 cells [12]; pulse-chase, HSC-2): 3 h
CC50 (HSC-3): 3.6 µM
Tumor-specificity index (TS) F/B [5]: >400
Potency-selectivity expression (PSE) F/B^2 [5]: >20000
Potency-selectivity expression (PSE) D/B^2 [6]: 3450
CC50 [7]: > 800 µM
CC50 (HSC-4): 1.2 µM
Tumor-specificity index (TS) C/A (HGF vs Ca9-22): 31.9
CC50 (HSC-2): 1 µM
mitochondrial vacuolization (HSC-2 cells [13]): mitochondrial vacuolization became prominent
CC50 [8]: 74 µM

COc1cccc2c1C(=O)c1c(O)c3c(c(O)c1C2=O)C[C@@](O)(C(=O)CO)C[C@@H]3O[C@H]1C[C@H](N)[C@H](O)[C@H](C)O1 [Doxorubicin, doxorubicin, reference compound]
CC50 [1]: 1.31 µM
CC50 (Ca9-22): 0.26 µM
Tumor-specificity index (TS) D/B [2]: >26.0
CC50 (Pulp cell (HPC)): > 10 µM
CC50 [3]: 0.87 µM
Tumor-specificity index (TS) E/B [4]: 8.7
Potency-selectivity expression (PSE) E/B^2 [4]: 5800
CC50 (HSC-3): 0.11 µM
Tumor-specificity index (TS) F/B [5]: 0.2
Potency-selectivity expression (PSE) F/B^2 [5]: 133
Potency-selectivity expression (PSE) D/B^2 [6]: >17333
CC50 [7]: 0.027 µM
CC50 (HSC-4): 0.094 µM
Tumor-specificity index (TS) C/A (HGF vs Ca9-22): 3.3
CC50 (HSC-2): 0.12 µM
CC50 [8]: 0.87 µM

COc1ccc2occ(/C=C/c3cc(OC)c(OC)c(OC)c3)c(=O)c2c1 [compound 6, (E)-6-methoxy-3-(3,4,5-trimethoxystyryl)-4H-chromen-4-one]
CC50 [1]: 77 µM
effect of pretreatment with cycloheximide on cytotoxicity [9]: inhibited
CC50 (Ca9-22): 10 µM
Tumor-specificity index (TS) D/B [2]: 26.1
CC50 (Pulp cell (HPC)): 284 µM
CC50 [3]: 544 µM
Tumor-specificity index (TS) E/B [4]: 5.9
Potency-selectivity expression (PSE) E/B^2 [4]: 45
viable cells left (HSC-2 cells [12]; higher concentrations, Fig. 2): 30%
CC50 (HSC-3): 21 µM
Tumor-specificity index (TS) F/B [5]: 46.9
Potency-selectivity expression (PSE) F/B^2 [5]: 361
Potency-selectivity expression (PSE) D/B^2 [6]: 200
CC50 [7]: 610 µM
CC50 (HSC-4): 13 µM
Tumor-specificity index (TS) C/A (HGF vs Ca9-22): 54.4
CC50 (HSC-2): 6.8 µM
CC50 [8]: 190 µM

COc1ccc(/C=C/c2coc3ccc(OC)cc3c2=O)cc1 [compound 4, (E)-6-methoxy-3-(4-methoxystyryl)-4H-chromen-4-one]
CC50 [1]: 70 µM
effect of pretreatment with cycloheximide on cytotoxicity [9]: inhibited
CC50 (Ca9-22): 4.4 µM
Tumor-specificity index (TS) D/B [2]: 40.3
CC50 (Pulp cell (HPC)): 396 µM
CC50 [3]: 229 µM
Tumor-specificity index (TS) E/B [4]: 10.9
Potency-selectivity expression (PSE) E/B^2 [4]: 170
dead cells produced (HSC-2 cells [12]; higher concentrations, Fig. 2): more than 90%
CC50 (HSC-3): 7.7 µM
Tumor-specificity index (TS) F/B [5]: 27.8
Potency-selectivity expression (PSE) F/B^2 [5]: 434
Potency-selectivity expression (PSE) D/B^2 [6]: 630
CC50 [7]: 178 µM
CC50 (HSC-4): 9.2 µM
Tumor-specificity index (TS) C/A (HGF vs Ca9-22): 52.0
CC50 (HSC-2): 4.4 µM
CC50 [8]: 150 µM
